Experimental data published in the RNAGym collection of RNA variant scans (doi:10.1126/science.aae0568).
This sample holds only a part of the variants without activity.

B1: tRNA (parent)
chain: GUUCCGUUGGCGUAAUGGUAACGCGUCUCCCUCCUAAGGAGAAGACUGCGGGUUCGAGUCCCGUACGGAACG

Variants of: B1
Experiment: yeast fitness relative to wild type (ratio to wild type); higher = fitter; tRNA-Arg(CCU), competitive growth, 37 C, YPD
How it was run: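 Amplicons of the tRNA-Arg(CCU) gene were sequenced, 100-nucleotide paired-end, from the start population and from each end population of a pooled yeast competition. The competition, in six parallel replicates, lasted 24 hours in YPD at 37°C. Fitness relative to wild type was calculated from changes in genotype frequencies. Genotypes had to have ≥ 100 starting reads, and estimates < 0.5 were set to 0.5.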

Point of comparison: C11U C29U G67A A70U, yeast fitness 0.578. Against it:
- C11U G17A A57G — lower, ≤ 0.5
- C11U C49G A57C G67U — lower, ≤ 0.5
- C11U C34U — higher, 0.714
- C11U C31U C66U — higher, 0.742
- C11U G18C — higher, 0.728
- C11U C31U — higher, 0.804
- C11U C31A — higher, 0.725
- C11U C55G — higher, 0.594
- C11U U35C A36U C46U — higher, 0.75
- C11U U32A C34A A43C C61U G68A — lower, ≤ 0.5
- C11U C29G C31U A57U — lower, ≤ 0.5
- C11U U16A G67A — lower, 0.551
- C11U U19A G41A A65U — lower, ≤ 0.5
- C11U C31U A37U A70U — lower, ≤ 0.5
- C11U U26G G56A — lower, ≤ 0.5
- C11U C31G A57U — lower, 0.533
- C11U C31G C46G C66U — lower, 0.564
- C11U U13C C30U — higher, 0.769
- C11U C30G A40U A45U C55G — higher, 0.604
- C11U G38A — higher, 1.02
- C11U C29G C31U C34G A70C — lower, 0.534
- C11U U32G U59C — lower, ≤ 0.5
- C11U G17C — higher, 0.768
- C11U U54A — higher, 0.733
- C11U U54C — higher, 0.844
- C11U G51A G63C A69U — lower, ≤ 0.5
- C11U C60G C62U G68C — lower, 0.505
- C11U U13C A14G C24A A43C G50C C60G — lower, ≤ 0.5
- C11U C29G C55G A57G — lower, ≤ 0.5
- C11U C49U A65C — higher, 0.727
- C11U C49U C61A — lower, 0.555
- C11U C62G A69U — the same, 0.578
- C11U G39C C66U — lower, 0.558
- C11U C31U G51C — lower, ≤ 0.5
- C11U U19G C27U G48A C66U — lower, ≤ 0.5
- C11U U35G U47A G48A A65U — lower, ≤ 0.5
- C11U U13C A42U G63A — lower, ≤ 0.5
- C11U G17C A37G G56C C61A A65G C66G — lower, ≤ 0.5
- C11U C33U A69U — higher, 0.605
- C11U U47C G48A G56A — lower, ≤ 0.5
- C11U G38A C60U G67C — lower, ≤ 0.5
- C11U U35A G38A C61A — lower, ≤ 0.5
- C11U G48A U54C — higher, 0.677
- C11U U16A U47C — higher, 0.838
- C11U C34U G48A G67U — lower, ≤ 0.5
- C11U C31U C60A — lower, ≤ 0.5
- C11U G52C G67C — lower, ≤ 0.5
- C11U G51A C61G — lower, ≤ 0.5
- C11U G41C G68A A69C — lower, ≤ 0.5
- C11U C30G G58A — lower, ≤ 0.5
- C11U G56C A57U C60U — lower, ≤ 0.5
- C11U C30U G38C A65G — lower, 0.506
- C11U G51A G58A A70C — lower, ≤ 0.5
- C11U G25A A43G G51C C55G — higher, 0.695
- C11U U28C A40C G50C A70C — lower, ≤ 0.5
- C11U G12A G44C C46U U59A — lower, ≤ 0.5
- C11U G12A C61U — lower, 0.511
- C11U U16C — higher, 1.02
- C11U U16G — higher, 0.823
- C11U G17C A45G — higher, 0.586
- C11U C30U — higher, 0.748
- C11U G25A C29A A42C A45G — lower, ≤ 0.5
- C11U U13G A21G U26C C27G G48C G67A — lower, ≤ 0.5
- C11U U28G C29A — lower, ≤ 0.5
- C11U C34G A40C A43G G51C — lower, ≤ 0.5
- C11U G17C A21U — lower, 0.541
- C11U C46U A70G — higher, 0.786
- C11U G44C G67A — higher, 0.638
- C11U U13G C29U C34G C46G G58A — lower, ≤ 0.5
- C11U C30U C46A — higher, 0.821
- C11U G44A C61A — higher, 0.823
- C11U G50A G63A — higher, 0.606
- C11U U13G U19A C22G G25A — higher, 0.604
- C11U G12A A15C C31A G51A — lower, ≤ 0.5
- C11U U28C A40C G50C — lower, ≤ 0.5
- C11U U16C G58C — higher, 0.653
- C11U G56C C62U G68U — lower, ≤ 0.5
- C11U G12A C66U — higher, 0.587
- C11U U19C G23A G25A A43U C55U — lower, ≤ 0.5
- C11U U16C U19A C29U — lower, ≤ 0.5
- C11U G44A U53G — lower, 0.529
- C11U C30U A43G — lower, ≤ 0.5
- C11U U32A A42C — lower, 0.545
- C11U G48A — higher, 0.972
- C11U U16A C24G A42C — lower, ≤ 0.5
- C11U C46A — higher, 1.03
- C11U C46U — higher, 1
- C11U U32A G50A G51A G56C C61G — lower, ≤ 0.5
- C11U U19G G51C C61G — lower, ≤ 0.5
- C11U U16A A36C A43G C62G A65U — lower, ≤ 0.5
- C11U U26G A43C U53C C66U A70C — lower, 0.504
- C11U C49U — higher, 0.976
- C11U C49A — higher, 0.724
- C11U U16C C31U A69G — lower, ≤ 0.5
- C11U U19G U35G — lower, ≤ 0.5
- C11U U26A — higher, 0.999
- C11U U26G — higher, 0.856
- C11U U26C — higher, 0.948
- C11U C29U C60G A70G — lower, ≤ 0.5
- C11U G38C U64G A70C — lower, ≤ 0.5
- C11U C62U A70C — higher, 0.698
- C11U C62U — higher, 0.943
- C11U C62G — higher, 0.912
- C11U C62A — higher, 0.743
- C11U C29G A36U C66A — lower, ≤ 0.5
- C11U U19G C22G A42G G44C C55U — lower, ≤ 0.5
- C11U C34A C46U — lower, ≤ 0.5
- C11U G44A A65C — higher, 0.704
- C11U C31A G51C — lower, 0.532
- C11U G44C C61U — lower, 0.528
- C11U G52C C66U — lower, ≤ 0.5
- C11U C29G C31U — lower, 0.531
- C11U C60G G67A — lower, 0.549
- C11U G50C — higher, 0.759
- C11U C46A A65U — higher, 0.682
- C11U C34A C61U — lower, ≤ 0.5
- C11U G41A A42G A70U — lower, ≤ 0.5
- C11U G41A A65U — lower, 0.515
- C11U G39C G58A A70U — lower, ≤ 0.5
- C11U U47C — higher, 1.04
- C11U U47G — higher, 0.688
- C11U U16C C27G C34G G67A — lower, ≤ 0.5
- C11U G56A A65C — higher, 0.732
- C11U C49U G56C C62U — lower, ≤ 0.5
- C11U G25C C55U — lower, ≤ 0.5
- C11U U19C — higher, 0.941
- C11U U28C U32G A70U — lower, ≤ 0.5
- C11U U13A — higher, 0.832
- C11U U13C — higher, 0.954
- C11U C34G U47G — lower, ≤ 0.5
- C11U C34A A36C G67C — lower, ≤ 0.5
- C11U U19A C61U G68A — lower, ≤ 0.5
- C11U C55G A70C — lower, 0.541
- C11U U13A C30A C33A A57U — lower, ≤ 0.5
- C11U U16A C29A A45U — higher, 0.605
- C11U G41C A42G — lower, 0.547
- C11U C61A G67A — lower, 0.53
- C11U C34A A70G — higher, 0.581
- C11U G48A A65U — higher, 0.792
- C11U G48A A65C — higher, 0.663
- C11U C31G C33U A37C A65U — lower, ≤ 0.5
- C11U U13A A20C C22G — lower, ≤ 0.5
- C11U U28A U54C — lower, ≤ 0.5
- C11U C31U U47C — higher, 0.78
- C11U G48C A65G — higher, 0.714
- C11U C30G A40G G50C G51C — lower, ≤ 0.5
- C11U C31G A57U G67U — lower, ≤ 0.5
- C11U U19A A42G — lower, 0.56
- C11U C33G C46A C61A — lower, ≤ 0.5
- C11U C31G C46A U54C C61G — lower, ≤ 0.5
- C11U C66U — higher, 0.931
- C11U U35A G38A — lower, 0.51
- C11U C29G A37C A42U — lower, ≤ 0.5
- C11U G48A G51C G68U — higher, 0.59
- C11U G48A C55A G58C — lower, ≤ 0.5
- C11U C31U G41U C49U — lower, 0.522
- C11U C62G C66A — lower, ≤ 0.5
- C11U C31G C49G C62U G67C — lower, ≤ 0.5
- C11U G52C C61G — lower, ≤ 0.5
- C11U C55A G56C G67C — lower, ≤ 0.5
- C11U G25C C34A — lower, 0.557
- C11U C34A A57G — lower, 0.548
- C11U U16C C27U C31A U35C C55G C66U — lower, ≤ 0.5
- C11U U35C C46G G52C G68C — lower, ≤ 0.5
- C11U G18A A43U — lower, 0.533
- C11U G12A C24U U47C — lower, ≤ 0.5
